E coli WT exp: E. coli BW25113 growth inhibition, expanded screen | OD600 absorbance | growth inhibition, % at 100 µM | 98,000 tested, 0.15% active | AID 710;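 active = growth inhibition above about 50% at one test dose, limit read from the data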;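 note: growth measured after 20 h incubation at 37 °C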
CYP2C19 activ: increases human CYP2C19 enzyme activity | 96,000 tested, under 10 active | recombinant CYP2C19, luciferin-H EGE luminescence; hits give high values; 0 = fully inhibited enzyme, 1 = untreated enzyme | activation factor at 5 µM | P33261;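 active = activation factor of at least 2 at 5 µM in the primary screen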
CYP2C19 inh: human CYP2C19 inhibition; P33261; CYP2C19 Supersomes, luciferin-H EGE luminescence, 30 min; 96,000 tested, 21% active; inhibition, % at 5 µM;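 active = CYP2C19 inhibition above a set limit at 5 µM in the primary screen, cut at about 50% in these data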
CYP2C9 inh: inhibitors of human CYP2C9; CYP2C9 Supersomes, luciferin-H conversion, luminescence; inhibition, % at 5 µM; 96,000 tested, 20% active; AID 777;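 active = blocking of liver enzyme CYP2C9 beyond about 50% at 5 µM, limit read from the data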
Target sequence (P11712 whole entry, looked up): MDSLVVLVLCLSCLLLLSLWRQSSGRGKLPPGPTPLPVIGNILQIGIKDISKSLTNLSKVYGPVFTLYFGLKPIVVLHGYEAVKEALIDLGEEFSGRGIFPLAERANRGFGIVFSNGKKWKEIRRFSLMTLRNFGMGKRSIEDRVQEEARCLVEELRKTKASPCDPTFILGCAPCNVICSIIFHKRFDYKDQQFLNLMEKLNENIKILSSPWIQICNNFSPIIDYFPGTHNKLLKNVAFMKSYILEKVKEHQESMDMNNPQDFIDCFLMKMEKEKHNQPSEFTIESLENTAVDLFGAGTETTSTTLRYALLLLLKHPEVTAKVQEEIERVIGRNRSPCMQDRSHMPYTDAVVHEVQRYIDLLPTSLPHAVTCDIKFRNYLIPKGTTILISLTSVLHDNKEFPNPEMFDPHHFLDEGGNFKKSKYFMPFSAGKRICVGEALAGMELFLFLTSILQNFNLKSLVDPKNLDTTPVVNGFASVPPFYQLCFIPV
CYP2C9 activ: increases human cytochrome P450 2C9 activity; P11712; recombinant CYP2C9, luciferin-H conversion, luminescence; hits give high values; factor 1 = untreated enzyme, 0 = blocked; activation factor at 5 µM; 96,000 tested, 1.4% active;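 active = activation factor of 2 or more for CYP2C9 at a 5 µM dose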
Ecoli tolC: blocks growth of E. coli BW25113 tolC mutant. OD615. growth inhibition, % at 10 µM (by protocol). 65,000 tested, 2.2% active. AID 573;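 active = growth inhibition at or above a cutoff equal to the mean over every tested compound plus 3 SD, cut at about 60% in these data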;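 note: growth measured after 20 h incubation at 37 °C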
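Test system: E. coli BW25113 ΔtolC::kan bacteria | Medium: Kanamycin-containing LB broth (50 µg/mL) | Dosing: One dose of 10 µM final | Times: 20 h incubation with compound, 37 °C | Detection: Optical density read at 615 nm | Read-out basis: Percent growth inhibition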
Large screens that a line does not name were inactive. A selection: hits, their analogues and other compounds. The true share with any hit is near 29%.

COc1nnc(-c2ccc(N3CCCCC3)c(N)c2)c2ccccc12	Ecoli tolC 62.7 (no result: E coli WT exp, CYP2C19 activ, CYP2C19 inh, CYP2C9 inh, CYP2C9 activ)
O=C(Nc1cccn(Cc2c(Cl)cccc2Cl)c1=O)c1ccccc1Cl	CYP2C19 inh 80, CYP2C9 inh 67 (no result: Ecoli tolC)
CC1CC(=O)C=C(O)C1C(=O)OC(C)(C)C (stereo not drawn)	none
CCN(CC)CCNC(=O)c1ccc(Cl)c(S(=O)(=O)N2CCCCCC2)c1	CYP2C9 inh 72 (no result: Ecoli tolC)
CC1=C(C(N)=O)C(c2cccc(O)c2)n2nc(CCCO)nc2N1 (stereo not drawn)	none
COc1cccc(NC(=S)NNC(=O)c2ccccc2OC(F)F)c1	CYP2C9 inh 64 (no result: Ecoli tolC)
COc1ccc(S(=O)(=O)n2ccc(C(C)Oc3ccc(-c4ccccc4)c(F)c3)n2)cc1 (stereo not drawn)	CYP2C9 inh 91.9 (no result: Ecoli tolC)
COc1ccc(S(=O)(=O)N(CCCN2CCOCC2)Cc2cccc3ccccc23)cc1	CYP2C19 inh 77.5 (no result: Ecoli tolC)
COc1ccc(Cl)cc1NC(=O)N(C)Cc1c(C)nn(C)c1C	CYP2C19 inh 86, CYP2C9 activ 2.4
Cc1c(C2(O)C(=O)Nc3ccc(F)cc32)c(=O)n(-c2ccccc2)n1C (stereo not drawn)	none
CN(C)S(=O)(=O)N(Cc1ccc(Br)cc1)c1ccccc1	CYP2C19 inh 86, Ecoli tolC 88
Cc1ccc(C)c(NS(=O)(=O)c2ccc(OCC(=O)N3CCOCC3)cc2)c1	none (no result: CYP2C19 activ, CYP2C19 inh, CYP2C9 inh, CYP2C9 activ)
Cc1nn(C2CCS(=O)(=O)C2)c(Cl)c1/C=C/C(=O)OCC(=O)Nc1ccccc1OC(F)F (stereo not drawn)	CYP2C19 inh 67, CYP2C9 inh 69 (no result: Ecoli tolC)
CC[N+](CC)(CC)C/C(N)=N/O	none
CCOC(=O)c1ccc(NC(=S)NCCCN2CCCCC2)cc1	none (no result: Ecoli tolC)
CCCNc1nc2c(c(=O)[nH]c(=O)n2C)n1CCc1ccccc1	none
CCCCC1(C)NC(=O)c2c(C)sc(C(=O)OCC)c2N1 (stereo not drawn)	CYP2C9 inh 94 (no result: Ecoli tolC)
CC(Sc1n[nH]c(N)n1)c1nc2scc(-c3cccs3)c2c(=O)[nH]1 (stereo not drawn)	CYP2C9 inh 59 (no result: Ecoli tolC)
CCOC(=O)C(/C=C(\C#N)C(=O)OCC)=C(/N)N1CCN(c2c(C)cccc2C)CC1	none (no result: Ecoli tolC)
COc1ccc(NC(=O)CCc2c(C)nc3nc(C)nn3c2C)cc1	none (no result: Ecoli tolC)
Cc1ccc(S(=O)(=O)N2CCSC2c2ccco2)cc1 (stereo not drawn)	CYP2C19 inh 96.0
Cc1cc2c(=O)n(CC(=O)N3CCN(c4ccccc4)CC3)cnc2s1	none
CCC(C)(C)n1nnnc1C(c1cc2ccc(C)cc2[nH]c1=O)N(Cc1cccnc1)Cc1ccco1 (stereo not drawn)	CYP2C19 inh 99.0, CYP2C9 inh 88.9, Ecoli tolC 70.9
Cc1ccc(C)c(C(=O)Cn2ncc(Cl)c(Cl)c2=O)c1	CYP2C9 activ 2.1 (no result: Ecoli tolC)
CCCOc1ccc2ccccc2c1/C=N/n1c(C)nnc1-n1nc(C)cc1C	CYP2C19 inh 83
CCOC(=O)c1oc2cc(C)cc(O)c2c(=O)c1-c1csc(C)n1	none (no result: Ecoli tolC)
O=C(c1cn(-c2ccccc2)nc1-c1ccncc1)N1CCCCC1	CYP2C19 inh 52
COc1ccccc1OCCCCNCCO	none
COc1ccc(C(=O)Nc2cc(C(=O)NCCc3ccccc3)ccc2Cl)cc1	CYP2C19 inh 57.3, CYP2C9 inh 82.9 (no result: Ecoli tolC)
O=C(CCn1nnc2ccccc2c1=O)N[C@H](C(=O)O)c1ccccc1	none
OCCN(Cc1ccccc1)Cc1cccc(Cl)c1Cl	CYP2C19 inh 93, CYP2C9 inh 76 (no result: Ecoli tolC)
Cc1cc(N2CCOCC2)nc(SCC(=O)c2ccccc2)n1	CYP2C19 inh 56
C=CCn1c(NC(C)c2cc(Cl)ccc2O)nc2ccccc21 (stereo not drawn)	CYP2C19 inh 67.6, Ecoli tolC 100.0
COC(=O)c1ccc(NC(=S)NC(=O)c2cc(-c3ccccc3)nc3ccccc23)cc1	none (no result: Ecoli tolC)
COCCCNC(=O)CN(c1cc(OC)ccc1OC)S(=O)(=O)c1ccccc1	CYP2C19 inh 56, CYP2C9 inh 59
CCC(NC(=O)c1cccc(Cn2nc(C)c([N+](=O)[O-])c2C)c1)c1ccc(C(C)C)cc1 (stereo not drawn)	none (no result: Ecoli tolC)
O=C(c1cc2cc3ccc(Cl)cc3nc2o1)N1CCN(Cc2ccc3c(c2)OCO3)CC1	none (no result: E coli WT exp, CYP2C19 activ, CYP2C19 inh, CYP2C9 inh, CYP2C9 activ)
CCOC(=O)c1[nH]c2ccc(Br)cc2c1NC(=O)CCN1CCCCC1	none
O=C(O)CCNS(=O)(=O)c1ccc(Oc2ccccc2Cl)cc1	none (no result: Ecoli tolC)
O/N=C(\COc1ccccc1O)c1ccccc1	CYP2C19 inh 92.8
Cc1ccc(Cl)c(OCC(=O)NCc2ccco2)c1	none (no result: Ecoli tolC)
COc1cc(N2C(=O)NC3CC2(C)Oc2ccc(Br)cc23)cc(OC)c1OC (stereo not drawn)	none (no result: E coli WT exp, CYP2C19 activ, CYP2C19 inh, CYP2C9 inh, CYP2C9 activ)
Cc1oc(-c2ccccc2Cl)nc1CSCC(=O)O	none (no result: Ecoli tolC)
COc1ccccc1OCC(=O)NCC1CCCCC1	CYP2C19 inh 94.7
COc1cccc(CNCCN2CCOCC2)c1OC	none (no result: Ecoli tolC)
COC(=O)N(C)c1ccccc1C(=O)N1CCOCC1	none (no result: CYP2C19 activ, CYP2C19 inh, CYP2C9 inh, CYP2C9 activ, Ecoli tolC)
CC(C)C(=O)N1CCN(c2ccc(NC(=O)c3ccc4c(c3)OCCO4)cc2Cl)CC1	none (no result: Ecoli tolC)
O=C(CN1CCN(c2ncc(C(F)(F)F)cc2Cl)CC1)N1CCN(c2ncc(C(F)(F)F)cc2Cl)CC1	CYP2C19 inh 62, CYP2C9 inh 82 (no result: Ecoli tolC)
N#C/C(=C\c1cc(Cl)ccc1O)C(=O)NC1CCCCC1	CYP2C9 inh 61.2 (no result: Ecoli tolC)
COc1ccc(Cn2cc(F)c(=O)n(CCC(C)C)c2=O)cc1[N+](=O)[O-]	none (no result: Ecoli tolC)
CC(=O)Nc1cccc(NC(=O)CCn2c(=O)sc3ccccc32)c1	none
CCOc1cc(C2NC(=O)NC(C)=C2C(=O)OC(C)CC)cc(Br)c1O (stereo not drawn)	none
Cc1cnc(NC(=O)CSc2ncc(-c3ccccc3)n2Cc2ccco2)s1	CYP2C9 inh 73
C/C(=N\OC(=O)c1ccc(Cl)cc1)c1nccs1	none (no result: Ecoli tolC)
CCCCn1c(SCC(=O)Nc2nc(C)cs2)nnc1-c1cccnc1	none
O=C(c1ccccc1S(=O)(=O)NCc1ccccc1)N1CCCC1	CYP2C19 inh 89.8, CYP2C9 inh 66.1
COc1ccccc1N1CCN(C(=O)c2ccc(S(=O)(=O)N3CCCCCC3)cc2)CC1	CYP2C19 inh 52, CYP2C9 inh 71
O=C(COC(=O)c1ccc(O)cc1)Nc1ccc(N2CCCCC2)cc1	CYP2C19 inh 64, CYP2C9 inh 74 (no result: Ecoli tolC)
O=C(Nc1ccc(-c2noc(COc3ccccc3Cl)n2)cc1)c1ccco1	none (no result: E coli WT exp, CYP2C19 activ, CYP2C19 inh, CYP2C9 inh, CYP2C9 activ)
O=C(O)c1ccc(N2C(=O)C3ON(c4ccccc4)C(c4ccccc4F)C3C2=O)cc1 (stereo not drawn)	CYP2C19 inh 52
CCCc1ccc(-c2cc(C(=O)NCCc3ccc(S(N)(=O)=O)cc3)c3ccccc3n2)cc1	CYP2C9 inh 98.0 (no result: Ecoli tolC)
CCNCCNC(=O)c1c(O)c2ccccc2n(CC)c1=O	none
Cc1ccc(C(=O)/C=C/Nc2ccccc2C(N)=O)cc1	none (no result: Ecoli tolC)
COc1cccc(CN(Cc2cccnc2)S(=O)(=O)c2ccc(-n3cnnn3)c(C)c2)c1	CYP2C19 inh 60

Screening results (PubChem)
